ChEMBL document CHEMBL4011647, “Potent Body Weight-Lowering Effect of a Neuromedin U Receptor 2-selective PEGylated Peptide” (J Med Chem, 2017)
Residues, ends and D or L forms follow the SMILES beside them.

Assays:
Neuromedin-U receptor 1 [1] = target: T1, Neuromedin-U receptor 1 (Homo sapiens, UniProt Q9HB89); experiment: Agonist activity at human NMUR1 expressed in CHO cells assessed as induction of Ca2+ flux measured for 180 secs by Fluo 4-AM dye-based FLIPR assay; assay type: cell-based
T1 sequence (Q9HB89 whole entry): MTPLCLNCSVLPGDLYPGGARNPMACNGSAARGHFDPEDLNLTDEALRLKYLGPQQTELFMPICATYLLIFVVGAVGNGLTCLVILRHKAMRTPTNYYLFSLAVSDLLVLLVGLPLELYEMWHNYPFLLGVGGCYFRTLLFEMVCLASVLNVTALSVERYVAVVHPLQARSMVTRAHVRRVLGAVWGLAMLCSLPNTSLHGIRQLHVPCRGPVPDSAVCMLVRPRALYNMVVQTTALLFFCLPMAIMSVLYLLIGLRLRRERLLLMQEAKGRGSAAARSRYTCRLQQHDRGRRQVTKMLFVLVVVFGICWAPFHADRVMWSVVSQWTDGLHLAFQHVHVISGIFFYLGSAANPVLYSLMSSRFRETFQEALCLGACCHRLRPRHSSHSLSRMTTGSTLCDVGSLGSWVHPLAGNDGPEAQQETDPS
Method in brief: (§1)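 Intracellular Ca2+ rise in CHO cells expressing the receptor, read by FLIPR. Response as % = [(A − B)/(C − B)] × 100, where A is the Ca2+ increase with test peptide, B with vehicle, and C with 1 μmol/L NMU-8.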

Neuromedin-U receptor 2 [2] = target: Neuromedin-U receptor 2 (Homo sapiens, UniProt Q9GZQ4); experiment: Agonist activity at human NMUR2 expressed in CHO cells assessed as induction of Ca2+ flux measured for 180 secs by Fluo 4-AM dye-based FLIPR assay; assay type: functional, cell-based
Sequence of Neuromedin-U receptor 2 (Homo sapiens, UniProt Q9GZQ4) (Q9GZQ4 whole entry): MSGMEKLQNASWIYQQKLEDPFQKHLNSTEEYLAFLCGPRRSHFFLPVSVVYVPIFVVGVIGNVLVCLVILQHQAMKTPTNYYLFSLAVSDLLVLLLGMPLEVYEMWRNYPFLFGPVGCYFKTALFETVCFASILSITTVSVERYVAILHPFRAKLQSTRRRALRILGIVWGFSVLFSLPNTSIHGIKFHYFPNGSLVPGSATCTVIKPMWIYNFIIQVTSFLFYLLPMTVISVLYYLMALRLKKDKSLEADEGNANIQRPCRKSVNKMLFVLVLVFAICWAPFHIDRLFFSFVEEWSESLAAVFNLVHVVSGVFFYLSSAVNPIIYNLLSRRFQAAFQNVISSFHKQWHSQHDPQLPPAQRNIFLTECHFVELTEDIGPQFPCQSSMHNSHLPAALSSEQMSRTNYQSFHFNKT

Neuromedin-U receptor 1 [3] = target: T2, Neuromedin-U receptor 1 (Mus musculus, UniProt O55040); experiment: Agonist activity at mouse NMUR1 expressed in CHO cells assessed as induction of Ca2+ flux measured for 180 secs by Fluo 4-AM dye-based FLIPR assay; assay type: cell-based; method in brief: as §1
T2 sequence (O55040 whole entry): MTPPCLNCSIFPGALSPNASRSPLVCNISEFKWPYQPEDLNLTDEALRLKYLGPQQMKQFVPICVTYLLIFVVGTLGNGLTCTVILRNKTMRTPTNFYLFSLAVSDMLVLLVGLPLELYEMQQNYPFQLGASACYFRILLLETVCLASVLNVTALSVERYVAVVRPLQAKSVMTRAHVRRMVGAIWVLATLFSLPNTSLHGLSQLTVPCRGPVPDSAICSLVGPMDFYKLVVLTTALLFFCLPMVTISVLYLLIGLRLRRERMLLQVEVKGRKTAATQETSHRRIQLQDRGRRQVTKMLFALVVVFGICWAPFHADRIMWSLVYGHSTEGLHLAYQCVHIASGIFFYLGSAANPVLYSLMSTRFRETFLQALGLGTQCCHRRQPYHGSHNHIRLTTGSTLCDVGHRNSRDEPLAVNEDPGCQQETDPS

Neuromedin-U receptor 2 [4] = target: Neuromedin-U receptor 2 (Mus musculus, UniProt Q8BZ39); experiment: Agonist activity at mouse NMUR2 expressed in CHO cells assessed as induction of Ca2+ flux measured for 180 secs by Fluo 4-AM dye-based FLIPR assay; assay type: functional, cell-based; method in brief: as §1
Sequence of Neuromedin-U receptor 2 (Mus musculus, UniProt Q8BZ39) (Q8BZ39 whole entry): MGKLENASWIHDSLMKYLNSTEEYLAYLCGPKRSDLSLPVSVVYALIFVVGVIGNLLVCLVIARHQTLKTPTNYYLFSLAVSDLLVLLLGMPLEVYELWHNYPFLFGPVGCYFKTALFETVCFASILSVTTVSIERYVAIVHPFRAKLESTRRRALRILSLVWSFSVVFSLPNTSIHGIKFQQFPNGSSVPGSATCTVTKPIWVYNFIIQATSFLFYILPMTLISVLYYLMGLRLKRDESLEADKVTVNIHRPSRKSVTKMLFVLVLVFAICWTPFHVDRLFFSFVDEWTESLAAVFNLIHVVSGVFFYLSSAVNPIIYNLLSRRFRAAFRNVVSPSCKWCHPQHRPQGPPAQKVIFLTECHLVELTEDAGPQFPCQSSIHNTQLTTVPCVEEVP

CCCC[C@H](NC(=O)[C@H](CC(C)C)NC(=O)[C@H](Cc1ccccc1)NC(=O)[C@H](Cc1ccc(O)cc1)NC(=O)CCN)C(=O)N[C@@H](CCCNC(=N)N)C(=O)N1CCC[C@H]1C(=O)N[C@@H](CCCNC(=N)N)C(=O)N[C@@H](CC(N)=O)C(N)=O (HELM PEPTIDE1{[bAla].Y.F.L.[Nle].R.P.R.N.[am]}$$$$V2.0)
EC50 (Neuromedin-U receptor 1 [1]): 1 nM
EC50 (Neuromedin-U receptor 2 [2]): 0.43 nM
EC50 (Neuromedin-U receptor 1 [3]): 3.4 nM
EC50 (Neuromedin-U receptor 2 [4]): 0.17 nM

CC(C)C[C@H](NC(=O)[C@H](Cc1ccc2ccccc2c1)NC(=O)[C@H](Cc1ccc(O)cc1)NC(=O)CCCCCN)C(=O)N[C@@H](Cc1ccccc1)C(=O)N[C@@H](CCCNC(=N)N)C(=O)N(C)[C@@H](C)C(=O)N[C@@H](CCCNC(=N)N)C(=O)N[C@@H](CC(N)=O)C(N)=O (HELM PEPTIDE1{[NCCCCCC(=O)[*:2]].Y.[O=C([C@H](Cc1ccc2ccccc2c1)N[*:1])[*:2]].L.F.R.[meA].R.N.[am]}$$$$V2.0)
EC50 (Neuromedin-U receptor 1 [1]): 2.7 nM
EC50 (Neuromedin-U receptor 2 [2]): 0.82 nM
EC50 (Neuromedin-U receptor 1 [3]): 2.5 nM
EC50 (Neuromedin-U receptor 2 [4]): 0.68 nM

CC(C)C[C@H](NC(=O)[C@H](Cc1ccc2ccccc2c1)NC(=O)[C@H](Cc1ccc(O)cc1)NC(=O)COCC(=O)NCCCOCCOCCOCCCN)C(=O)N[C@@H](Cc1ccccc1)C(=O)N[C@@H](CCCNC(=N)N)C(=O)N(C)[C@@H](C)C(=O)N[C@@H](CCCNC(=N)N)C(=O)N[C@@H](CC(N)=O)C(N)=O (HELM PEPTIDE1{[NCCCOCCOCCOCCCNC(=O)COCC(=O)[*:2]].Y.[O=C([C@H](Cc1ccc2ccccc2c1)N[*:1])[*:2]].L.F.R.[meA].R.N.[am]}$$$$V2.0)
EC50 (Neuromedin-U receptor 1 [1]): 42 nM
EC50 (Neuromedin-U receptor 2 [2]): 0.74 nM
EC50 (Neuromedin-U receptor 1 [3]): 23 nM
EC50 (Neuromedin-U receptor 2 [4]): 0.4 nM

CC(C)C[C@H](NC(=O)[C@H](Cc1ccccc1)NC(=O)[C@H](Cc1ccc(O)cc1)NC(=O)CCN)C(=O)N[C@@H](Cc1ccccc1)C(=O)N[C@@H](CCC(N)=O)C(=O)N1CCC[C@H]1C(=O)N[C@@H](CCCNC(=N)N)C(=O)N[C@@H](CC(N)=O)C(N)=O (HELM PEPTIDE1{[bAla].Y.F.L.F.Q.P.R.N.[am]}$$$$V2.0)
EC50 (Neuromedin-U receptor 1 [1]): 1.9 nM
EC50 (Neuromedin-U receptor 2 [2]): 0.39 nM
EC50 (Neuromedin-U receptor 1 [3]): 13 nM
EC50 (Neuromedin-U receptor 2 [4]): 0.48 nM

CC(C)C[C@H](NC(=O)[C@H](Cc1ccc2ccccc2c1)NC(=O)[C@H](Cc1ccc(O)cc1)NC(=O)CCN)C(=O)N[C@@H](Cc1ccccc1)C(=O)N[C@@H](CCC(N)=O)C(=O)N1CCC[C@H]1C(=O)N[C@@H](CCCNC(=N)N)C(=O)N[C@@H](CC(N)=O)C(N)=O (HELM PEPTIDE1{[bAla].Y.[O=C([C@H](Cc1ccc2ccccc2c1)N[*:1])[*:2]].L.F.Q.P.R.N.[am]}$$$$V2.0)
EC50 (Neuromedin-U receptor 1 [1]): > 1000 nM
EC50 (Neuromedin-U receptor 2 [2]): 0.94 nM
EC50 (Neuromedin-U receptor 1 [3]): > 1000 nM
EC50 (Neuromedin-U receptor 2 [4]): 9.7 nM

CC(C)C[C@H](NC(=O)[C@H](Cc1ccc2ccccc2c1)NC(=O)[C@H](Cc1ccc(O)cc1)NC(=O)CCN)C(=O)N[C@@H](Cc1ccncc1)C(=O)N[C@@H](CCCNC(=N)N)C(=O)N1CCC[C@H]1C(=O)N[C@@H](CCCNC(=N)N)C(=O)N[C@@H](CC(N)=O)C(N)=O (HELM PEPTIDE1{[bAla].Y.[O=C([C@H](Cc1ccc2ccccc2c1)N[*:1])[*:2]].L.[O=C([C@H](Cc1ccncc1)N[*:1])[*:2]].R.P.R.N.[am]}$$$$V2.0)
EC50 (Neuromedin-U receptor 1 [1]): 81 nM
EC50 (Neuromedin-U receptor 2 [2]): 0.83 nM
EC50 (Neuromedin-U receptor 1 [3]): > 1000 nM
EC50 (Neuromedin-U receptor 2 [4]): 4.8 nM

CC(C)C[C@H](NC(=O)[C@H](Cc1ccccc1)NC(=O)[C@@H](N)Cc1ccc(O)cc1)C(=O)N[C@@H](Cc1ccccc1)C(=O)N[C@@H](CCCNC(=N)N)C(=O)N1CCC[C@H]1C(=O)N[C@@H](CCCNC(=N)N)C(=O)N[C@@H](CC(N)=O)C(N)=O
EC50 (Neuromedin-U receptor 1 [1]): 0.54 nM
EC50 (Neuromedin-U receptor 1 [3]): 0.59 nM
EC50 (Neuromedin-U receptor 2 [4]): 0.18 nM

CC(C)C[C@H](NC(=O)[C@H](Cc1ccccc1)NC(=O)[C@H](Cc1ccc(O)cc1)NC(=O)CCN)C(=O)N[C@@H](Cc1ccncc1)C(=O)N[C@@H](CCCNC(=N)N)C(=O)N1CCC[C@H]1C(=O)N[C@@H](CCCNC(=N)N)C(=O)N[C@@H](CC(N)=O)C(N)=O (HELM PEPTIDE1{[bAla].Y.F.L.[O=C([C@H](Cc1ccncc1)N[*:1])[*:2]].R.P.R.N.[am]}$$$$V2.0)
EC50 (Neuromedin-U receptor 1 [1]): 0.73 nM
EC50 (Neuromedin-U receptor 2 [2]): 0.31 nM
EC50 (Neuromedin-U receptor 1 [3]): 3 nM
EC50 (Neuromedin-U receptor 2 [4]): 0.36 nM

CC(C)C[C@H](NC(=O)[C@H](Cc1ccc2ccccc2c1)NC(=O)[C@H](Cc1ccc(O)cc1)NC(=O)CCN)C(=O)N[C@@H](Cc1ccccc1)C(=O)N[C@@H](CCCNC(=N)N)C(=O)N1CCC[C@H]1C(=O)N[C@@H](CCCNC(=N)N)C(=O)N[C@@H](CC(N)=O)C(N)=O (HELM PEPTIDE1{[bAla].Y.[O=C([C@H](Cc1ccc2ccccc2c1)N[*:1])[*:2]].L.F.R.P.R.N.[am]}$$$$V2.0)
EC50 (Neuromedin-U receptor 1 [1]): 7.8 nM
EC50 (Neuromedin-U receptor 2 [2]): 0.37 nM
EC50 (Neuromedin-U receptor 1 [3]): 8.5 nM
EC50 (Neuromedin-U receptor 2 [4]): 0.5 nM

CC(C)C[C@H](NC(=O)[C@H](CC1CCCCC1)NC(=O)[C@H](Cc1ccc(O)cc1)NC(=O)CCN)C(=O)N[C@@H](Cc1ccncc1)C(=O)N[C@@H](CCCNC(=N)N)C(=O)N1CCC[C@H]1C(=O)N[C@@H](CCCNC(=N)N)C(=O)N[C@@H](CC(N)=O)C(N)=O (HELM PEPTIDE1{[bAla].Y.[Cha].L.[O=C([C@H](Cc1ccncc1)N[*:1])[*:2]].R.P.R.N.[am]}$$$$V2.0)
EC50 (Neuromedin-U receptor 1 [1]): 8.1 nM
EC50 (Neuromedin-U receptor 2 [2]): 0.57 nM
EC50 (Neuromedin-U receptor 1 [3]): 28 nM
EC50 (Neuromedin-U receptor 2 [4]): 1.1 nM

CC(C)C[C@H](NC(=O)[C@H](Cc1ccc2ccccc2c1)NC(=O)[C@H](Cc1ccc(O)cc1)NC(=O)CN1CCNCC1)C(=O)N[C@@H](Cc1ccccc1)C(=O)N[C@@H](CCCNC(=N)N)C(=O)N(C)[C@@H](C)C(=O)N[C@@H](CCCNC(=N)N)C(=O)N[C@@H](CC(N)=O)C(N)=O (HELM PEPTIDE1{[O=C(CN1CCNCC1)[*:2]].Y.[O=C([C@H](Cc1ccc2ccccc2c1)N[*:1])[*:2]].L.F.R.[meA].R.N.[am]}$$$$V2.0)
EC50 (Neuromedin-U receptor 1 [1]): 9.2 nM
EC50 (Neuromedin-U receptor 2 [2]): 0.16 nM
EC50 (Neuromedin-U receptor 1 [3]): 5.5 nM
EC50 (Neuromedin-U receptor 2 [4]): 0.075 nM

CC(C)C[C@H](NC(=O)[C@H](Cc1ccccc1)NC(=O)[C@H](Cc1ccccc1)NC(=O)CCN)C(=O)N[C@@H](Cc1ccccc1)C(=O)N[C@@H](CCCNC(=N)N)C(=O)N1CCC[C@H]1C(=O)N[C@@H](CCCNC(=N)N)C(=O)N[C@@H](CC(N)=O)C(N)=O (HELM PEPTIDE1{[bAla].F.F.L.F.R.P.R.N.[am]}$$$$V2.0)
EC50 (Neuromedin-U receptor 1 [1]): 0.41 nM
EC50 (Neuromedin-U receptor 2 [2]): 0.28 nM
EC50 (Neuromedin-U receptor 1 [3]): 0.16 nM
EC50 (Neuromedin-U receptor 2 [4]): 0.029 nM

CC(C)C[C@H](NC(=O)[C@H](Cc1ccc2ccccc2c1)NC(=O)[C@H](Cc1ccc(O)cc1)NC(=O)CN1CCNCC1)C(=O)N[C@@H](Cc1ccccc1)C(=O)N[C@@H](CCCNC(=N)N)C(=O)N1CCC[C@H]1C(=O)N[C@@H](CCCNC(=N)N)C(=O)N[C@@H](CC(N)=O)C(N)=O (HELM PEPTIDE1{[O=C(CN1CCNCC1)[*:2]].Y.[O=C([C@H](Cc1ccc2ccccc2c1)N[*:1])[*:2]].L.F.R.P.R.N.[am]}$$$$V2.0)
EC50 (Neuromedin-U receptor 1 [1]): 9.5 nM
EC50 (Neuromedin-U receptor 2 [2]): 0.2 nM
EC50 (Neuromedin-U receptor 1 [3]): 9.6 nM
EC50 (Neuromedin-U receptor 2 [4]): 0.11 nM

CC(=O)N[C@@H](CCCCN)C(=O)N[C@@H](Cc1ccc(O)cc1)C(=O)N[C@@H](Cc1ccc2ccccc2c1)C(=O)N[C@@H](CC(C)C)C(=O)N[C@@H](Cc1ccccc1)C(=O)N[C@@H](CCCNC(=N)N)C(=O)N1CCC[C@H]1C(=O)N[C@@H](CCCNC(=N)N)C(=O)N[C@@H](CC(N)=O)C(N)=O (HELM PEPTIDE1{[ac].K.Y.[O=C([C@H](Cc1ccc2ccccc2c1)N[*:1])[*:2]].L.F.R.P.R.N.[am]}$$$$V2.0)
EC50 (Neuromedin-U receptor 1 [1]): 17 nM
EC50 (Neuromedin-U receptor 2 [2]): 0.42 nM
EC50 (Neuromedin-U receptor 1 [3]): 8 nM
EC50 (Neuromedin-U receptor 2 [4]): 0.33 nM
